Sampled rows, rich in hits. Any-hit rate of the full collection: about 1.9%.
PLC-beta3 inh: human PLC-beta3 inhibitors, primary screen, biochemical, fluorescence. inhibition, % at 12.2 µM. 1-phosphatidylinositol 4,5-bisphosphate phosphodiesterase beta-3 (Homo sapiens), Q01970. 0.18% of 370,000 active. Purified PLC-beta3, fluorogenic substrate; in the data active means inhibition above about 11%;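 further: 0% = median of compound wells on plate and 100% = full blocker control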
PLCg1 inh: PLC-gamma1 enzyme inhibitors, primary screen, biochemical, fluorescence, purified enzyme; AID 720700, 2013; inhibition, % at 12.2 µM; 1-phosphatidylinositol 4,5-bisphosphate phosphodiesterase gamma-1 (Homo sapiens), P19174; fluorogenic substrate; 0.84% of 370,000 active
sPLA2-III inh: human group III sPLA2 inhibitors, primary screen, biochemical, QFRET, BODIPY PC-A2 liposome substrate; Group 3 secretory phospholipase A2 (Homo sapiens), Q9NZ20; QFRET BODIPY PC-A2 liposome hydrolysis, fluorescence; inhibition, % at 12.2 µM; 0.56% of 370,000 active; AID 743126, 2013;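 active means inhibition above mean plus 3 SD of compounds lying within the high and low control bounds, cut at about 19% in these data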;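 further: 0% = median of test compound wells and 100% = no enzyme DMSO wells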
procasp7 counter: procaspase-7 activators, primary screen, counter-screen for procaspase-3 activator project, biochemical, absorbance, HTS, human | Caspase-7 (Homo sapiens), P55210 | recombinant procaspase-7, Ac-DEVD-pNA absorbance 405 nm; D23A/D198A/D206A triple mutant, cannot self-cleave; scale: DMSO 0, 5 µM enzyme 100 | activation, % at 8.5 µM | 0.093% of 330,000 active;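 active means percent activation above the screen-wide mean plus 3 SD, cut at about 25% in these data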
Target sequence (P55210 whole entry D23A/D198A/D206A): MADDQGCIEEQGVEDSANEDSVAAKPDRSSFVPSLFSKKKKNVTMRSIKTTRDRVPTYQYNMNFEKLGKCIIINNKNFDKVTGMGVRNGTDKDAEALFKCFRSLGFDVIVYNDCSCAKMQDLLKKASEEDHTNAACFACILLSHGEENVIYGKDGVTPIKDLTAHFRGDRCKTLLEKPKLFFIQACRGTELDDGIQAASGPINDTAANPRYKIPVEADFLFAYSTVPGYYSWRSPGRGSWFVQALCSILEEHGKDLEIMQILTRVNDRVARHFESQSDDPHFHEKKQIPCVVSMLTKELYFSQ
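Material: Procaspase-7 triple mutant (PC-7 D3A) | Quantity: 2 µM procaspase-7 mutant as dispensed | Reagent: DEVD-pNA substrate | Times: 1 h preincubation, 2 h reaction | Technique: 405 nm absorbance of p-nitroaniline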
Arr AP2 block: inhibitors of beta-arrestin/AP2 binding, primary screen, biochemical, GPCR trafficking, flow cytometry | beta-arrestin 1 C-terminal peptide binding to AP2 beta2-adaptin appendage (human) | FITC-arrestin peptide / GST-AP2 beads; AP2 beta2 appendage carries R879A mutation | inhibition, % at 10 µM | 0.31% of 340,000 active | AID 504490, 2011;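 active means inhibition above a set limit, near 3 SD of compounds lacking own fluorescence, cut at about 54% in these data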;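 further: plate controls were DMSO wells for no effect and 5 µM unlabelled arrestin peptide for full effect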
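System: GST-AP2 R879A glutathione beads. Medium: PBS with 0.05% Tween 20 and 0.1% BSA. Also added: FITC-arrestin peptide, 50 nM. Incubation: 12 min plus 1 h, RT. Measured by: high-throughput flow cytometry of beads, ex 488, em 535 nm. Evaluation: percent drop in bead-associated FITC signal.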
proCasp3 act: activators of human procaspase-3 D3A mutant, primary screen, biochemical, absorbance, PC-3 D3A mutant, single concentration | recombinant procaspase-3 D3A, Ac-DEVD-pNA absorbance 405 nm | activation, % at 8.5 µM | 0.11% of 330,000 active;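 active means activation above the mean of all tested compounds plus 3 SD, cut at about 21% in these data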;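 further: 0% = DMSO alone and 100% = DMSO wells spiked with extra 5 µM PC-3 D3A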
Target sequence (P42574 whole entry D9A/D28A/D175A): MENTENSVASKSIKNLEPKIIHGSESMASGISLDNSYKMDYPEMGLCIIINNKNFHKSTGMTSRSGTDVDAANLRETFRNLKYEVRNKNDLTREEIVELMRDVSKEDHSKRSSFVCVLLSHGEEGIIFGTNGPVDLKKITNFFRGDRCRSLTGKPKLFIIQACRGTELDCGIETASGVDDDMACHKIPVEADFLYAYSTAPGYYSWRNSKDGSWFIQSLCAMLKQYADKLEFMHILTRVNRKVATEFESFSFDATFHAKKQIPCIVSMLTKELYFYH
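Assay system – Procaspase-3 D3A mutant, all three cleavage aspartates alanine · Controls – DMSO-only low control, 5 µM PC-3 D3A high control · Schedule – 1 h compound preincubation, 2 h substrate hydrolysis at 25 °C · Signal – 405 nm absorbance of p-nitroaniline, reads at 0 and 120 min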
PLCg1 ctr: PLC-gamma1 enzyme inhibitors, counter-screen for PLC-beta3 inhibitor project, biochemical, fluorescence. 3.1% of 3,300 active. shares compounds with PLCg1 inh. inhibition, % at 12.3 µM. purified PLC-gamma1, fluorogenic substrate. AID 743258, 2014
PLCbeta3 conf: PLC-beta3 inhibitor confirmation, biochemical, fluorescence, purified enzyme | shares compounds with PLCg1 inh | fluorogenic substrate fluorescence | inhibition, % at 12.3 µM | 1% of 3,300 active | AID 743261, 2014; in the data active means inhibition above about 11%
* marks the source's active call; other numbers are inactive results; · = not tested or not shown. Unless noted, no stated cut-off is given here; in the data, active means inhibition above about 9.5%; inactive means the rest.

SMILES | PLC-beta3 inh | PLCg1 inh | sPLA2-III inh | procasp7 counter | Arr AP2 block | proCasp3 act | PLCg1 ctr | PLCbeta3 conf
O=C1Nc2ccccc2-n2nnnc2C1N1CCc2ccccc2C1 (stereo not given) | 0 | -2 | -1 | · | · | · | · | ·
COc1ccc(C(=O)/C=C2\C(=O)Nc3ccc(Br)cc32)cc1 | -7 | -5 | 16 | · | -5 | · | · | ·
O=S(=O)(c1cccs1)N1CCC(CO)(Cc2ccc(Cl)cc2)CC1 | 0 | 10* | -17 | 3 | 36 | 2 | -1 | 0
Cc1cccc(NC(=O)c2cccc3c2-c2ccccc2C3=O)c1C | -2 | -2 | 1 | · | · | · | · | ·
O=C(CCN1CCCCO1)N1CCCC(Nc2ccc(F)c(F)c2)C1 (stereo not given) | -3 | 4 | -1 | 19 | -5 | 9 | · | ·
CCn1cc(/C=C(\NC(=O)c2ccc(OC)cc2)C(=O)N2CCN(C)CC2)c2ccccc21 | -19 | -11 | -11 | · | 38 | · | · | ·
O=C(NNC(=O)c1cccc2ccccc12)c1ccc(F)cc1 | 17* | 4 | 3 | · | -2 | · | 5 | 3
COCc1cccc(-c2cc(C(=O)OC)c3n(c2=O)CCC3)c1 | -2 | -1 | -5 | · | · | · | · | ·
CCCCCCCCN1C(=O)[C@@H](CC(=O)N2CCOCC2)C[C@@]2(C(=O)OC)C1=C[C@H](COCc1ccccc1)O[C@@H]2C | -2 | -3 | -16 | · | · | · | · | ·
COc1cc(/C=C2\C(=O)N(c3ccccc3)N=C2C)ccc1Oc1ccc([N+](=O)[O-])cc1[N+](=O)[O-] | 4 | 10* | 6 | 11 | 13 | -1 | 2 | -1
Cc1ccc(-c2nnc(SC(C)C(=O)NCC3CCCO3)nc2-c2ccc(C)cc2)cc1 (stereo not given) | 0 | 1 | -5 | 2 | 1 | 2 | · | ·
OCC[C@H]1C[C@H](O)[C@@H](O)[C@]2(CCCc3ccccc3O2)O1 | 11* | 0 | -2 | 4 | 9 | 4 | 5 | 4
CC(NC(=O)c1ccccc1Cl)C1COc2ccccc2O1 (stereo not given) | 13* | 7 | 1 | -1 | 7 | -6 | 1 | 1
Cc1ccc(NC(=O)COC(=O)CC2CC3CCC2C3)cc1S(=O)(=O)N1CCOCC1 (stereo not given) | -2 | 11* | -33 | 1 | -5 | 2 | -6 | -4
O=c1cc(CCc2ccccc2)[nH]c(=O)[nH]1 | -1 | 2 | 6 | · | · | · | · | ·
CN(CCc1ccccc1)C(C(=O)c1ccc2c(c1)OCO2)c1nnnn1-c1ccccc1NC(=O)OC(C)(C)C (stereo not given) | -8 | -3 | -6 | · | · | · | · | ·
CN(C)CCCNS(=O)(=O)c1ccc(NC2CCCCCC2)c([N+](=O)[O-])c1 | -4 | 15* | -26 | -3 | 13 | 6 | -2 | 4
CCOc1cccc(C(=O)Nc2ccc(NC(=O)c3ccccc3)c(C)c2)c1 | 15* | 7 | -1 | 8 | 19 | 4 | -3 | 14*
O=C(CSc1nncn1-c1ccccc1)Nc1ccc(N2CCOCC2)cc1 | 1 | 9.8* | 6 | 11 | -10 | 9 | -4 | -2
COc1cccc(CNc2nc3ccccc3n2CCN2CCCCC2)c1OC | 1 | 0 | 2 | 2 | -2 | 3 | · | ·
Cc1ccc2oc(=O)c3cc(C(=O)NCCCN4CCC(C)CC4)sc3c2c1 | 6 | 2 | 0 | · | · | · | · | ·
COC(=O)c1ccc(CSc2nnc(C)s2)cc1 | 11* | 3 | 3 | -3 | 4 | -2 | -3 | 0
O=C(NC(=S)Nc1nc(-c2ccc(Br)cc2)cs1)c1ccco1 | 8 | -1 | 6 | -4 | -8 | 14 | · | ·
OC(CN1CCN(c2ncc(C(F)(F)F)cc2Cl)CC1)c1ccccc1 (stereo not given) | 2 | 13* | 2 | 3 | 21 | 6 | -6 | -4
O=C(CN1CCCC1)NC12CC3CC(CC(C3)C1)C2 | 1 | 1 | -5 | 3 | -4 | -9 | · | ·
SMILES | PLC-beta3 inh | PLCg1 inh | sPLA2-III inh | procasp7 counter | Arr AP2 block | proCasp3 act | PLCg1 ctr | PLCbeta3 conf
CCc1ccc(CC2(O)CC(C)N(C)CC2C)cc1 (stereo not given) | 0 | -1 | 2 | 3 | 3 | -4 | · | ·
O=C(CSCc1ccccc1)Nc1cccc(F)c1 | 9 | 11* | -3 | 0 | -6 | 2 | 4 | 8
CC1CN(C(=O)c2ccc(OC3CCN(Cc4ccccn4)CC3)cc2)CCN1C (stereo not given) | -5 | -3 | -4 | 17 | -9 | -1 | · | ·
O=C(COC(=O)c1ccc(Br)cc1)NCC1CCCO1 (stereo not given) | 12* | 5 | -2 | 0 | 3 | 7 | 6 | 0
Cc1cccc(C(=O)NNC(=O)C2CCN(C(=O)OC(C)(C)C)CC2)c1 | 2 | 9.8* | 4 | -1 | 40 | 4 | -9 | -4
CC(C)Oc1cccc(C(=O)NC(=S)Nc2ccc(Cl)c(C(=O)O)c2)c1 | -6 | 10* | 2 | -19 | -3 | -9 | -9 | -4
OCc1ccccc1-c1ccc2nncn2c1 | 3 | -1 | 1 | · | · | · | · | ·
COc1ccc(-n2c(C)nn(C)c2=O)cc1 | 8 | 9.9* | -5 | 3 | -5 | 12 | -9 | -2
CC(C)[C@@H]1C(=O)N[C@H](Cc2cn(S(=O)(=O)c3ccccc3)c3ccccc23)C(=O)N1C | -3 | 0 | -5 | · | · | · | · | ·
CCC(C)NC(=O)c1ccccc1NC(=O)COc1ccc(OC)cc1 (stereo not given) | 6 | 11* | 9 | · | 8 | · | -3 | 0
